Experimental data taken from the RNAGym collection of RNA variant scans (doi:10.1126/science.aae0568).
Fewer inactive variants are shown than the library holds.

B1: tRNA (parent)
chain: GUUCCGUUGGCGUAAUGGUAACGCGUCUCCCUCCUAAGGAGAAGACUGCGGGUUCGAGUCCCGUACGGAACG

Variants of: B1
Experiment: yeast fitness relative to wild type (ratio to wild type); higher = fitter; tRNA-Arg(CCU), competitive growth, 37 C, YPD
How it was run: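 Changes in genotype frequencies gave Darwinian fitness relative to wild type. Frequencies were read by 100-nucleotide paired-end sequencing of gene amplicons before and after pooled Saccharomyces cerevisiae strains, carrying tRNA-Arg(CCU) gene variants at the native locus, were competed in YPD at 37°C for 24 hours in six replicates. A genotype was kept only with ≥ 100 starting reads, and estimates < 0.5 were set to 0.5.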

First: U26A C29A A45U G58A
Second: U26G G51C
The yeast fitness of the first is lower: at most 0.5 for the first, 0.588 for the second.

Compared with G25C C34U, C27G A65C A70C is lower in yeast fitness: 0.558 for the first, 0.53 for the second.

Compared with G25A C46U C66U, U26C A36U is lower in yeast fitness: 0.778 for the first, 0.608 for the second.

Compared with U26A C31G A37G G63A, C27G C33G C60U C61G is higher in yeast fitness: at most 0.5 for the first, 0.503 for the second.

G25C G48A C60G and C27G C49U A65C cannot be ordered by yeast fitness: at most 0.5 for the first, at most 0.5 for the second.

Going from C27A A40G C61G to G25C A40C C62A, the yeast fitness rises from 0.614 to 0.675.

Compared with C27G C30U G67A A70G, C27A G67A is higher in yeast fitness: at most 0.5 for the first, 0.807 for the second.

Going from C27A G67U to C27A G67C, the yeast fitness rises from 0.745 to 0.786.

First: U26A C46G C61U
Second: C27G C34U A43C A57U G58A C62G
The yeast fitness of the first is higher: 0.699 for the first, at most 0.5 for the second.

Compared with C27G G52A, U26C C46U G51A is lower in yeast fitness: 0.941 for the first, 0.64 for the second.

Going from G25A C31U G38C U54C to G25U A36U G56C A65C G67A, the yeast fitness falls from 0.654 to at most 0.5.

Compared with C27A A36G U53A A70G, U26A U59C C66U is higher in yeast fitness: at most 0.5 for the first, 0.564 for the second.

Compared with G25C U28C A69U, G25A U26A is higher in yeast fitness: 0.532 for the first, 0.839 for the second.

Compared with U26A C46G, C27A G68C is lower in yeast fitness: 0.973 for the first, 0.893 for the second.

Compared with G25C A57U, C27A G39C C55G A65U is lower in yeast fitness: 0.659 for the first, at most 0.5 for the second.

U26C A36U A45U G52C A57U and C27U A37G C55U cannot be ordered by yeast fitness: at most 0.5 for the first, at most 0.5 for the second.

Going from U26A C31A A42G C55G A57C to G25C G44A A69U, the yeast fitness rises from at most 0.5 to 0.622.

C27G U32A C34A C55A and U26C C61U C62G cannot be ordered by yeast fitness: at most 0.5 for the first, at most 0.5 for the second.

Compared with G25A G56A A69C, C27G A40G G48A A57C U64A is lower in yeast fitness: 0.773 for the first, at most 0.5 for the second.

Compared with C27U A40C A57U, U26A G58U is higher in yeast fitness: 0.606 for the first, 1.03 for the second.

Going from U26A G58C to C27G A37G U64A, the yeast fitness falls from 0.98 to at most 0.5.

C27G C34G A37U and C27A G38C G51C A69U cannot be ordered by yeast fitness: at most 0.5 for the first, at most 0.5 for the second.

U26A G38C G58C U64A and G25A G41A G52C cannot be ordered by yeast fitness: at most 0.5 for the first, at most 0.5 for the second.

First: U26C C30U C46A U47G G50A
Second: G25A C34A A36C
The yeast fitness of the first is lower: at most 0.5 for the first, 0.587 for the second.

Going from U26A C66A A70U to U26C G50A, the yeast fitness rises from at most 0.5 to 0.932.

Going from U26C C60G to C27G U28G A36G U64C, the yeast fitness falls from 0.642 to at most 0.5.

Compared with C27G A70U, G25A C66G is higher in yeast fitness: 0.74 for the first, 0.962 for the second.

Compared with U26C A36G A69C, U26G A37C G38A A42G G44C A45G C49U A65U is lower in yeast fitness: 0.736 for the first, at most 0.5 for the second.

Compared with G25C G41C C46U, G25C C60U C61A is lower in yeast fitness: 0.579 for the first, at most 0.5 for the second.

Going from C27A G52C to G25A C31U U47G C55A A57G A65C A70C, the yeast fitness falls from 0.562 to at most 0.5.

Compared with C27G A43C C60G, C27A C31G G50A is higher in yeast fitness: at most 0.5 for the first, 0.661 for the second.

Going from C27G A43G to C27A U28C C29G C61A, the yeast fitness rises from 0.636 to 0.664.

First: C27U A37U G67A
Second: U26G C30G
The yeast fitness of the first is lower: at most 0.5 for the first, 0.6 for the second.

First: G25A G41A
Second: G25A C31A G44C
The yeast fitness of the first is higher: 0.822 for the first, 0.597 for the second.

U26C G48C G52C A57C G58A and C27G A42U U53C cannot be ordered by yeast fitness: at most 0.5 for the first, at most 0.5 for the second.

Going from U26C C33G A36G A42C C49G G58C C62G to U26C A43G, the yeast fitness rises from at most 0.5 to 1.01.

Compared with U26C A43C, C27G A42G A57G U59G is lower in yeast fitness: 0.952 for the first, at most 0.5 for the second.

Going from U26G G63C C66U to U26A A40C U64G, the yeast fitness rises from at most 0.5 to 0.538.

Going from C27G A42U to G25C G50A C62G, the yeast fitness rises from 0.721 to 0.897.

Going from C27A A36U A37U G48C C61U to G25C A40C G63A, the yeast fitness rises from at most 0.5 to 0.69.

Compared with U26A G50U, G25C C34U A40G U54A A65G is lower in yeast fitness: 0.805 for the first, 0.582 for the second.

First: C27G A36U U53A
Second: U26G G48A A57U
The yeast fitness of the first is lower: at most 0.5 for the first, 0.598 for the second.

First: C27G G44C U47C
Second: C27G A40U
The yeast fitness of the first is lower: at most 0.5 for the first, 0.682 for the second.

Going from C27G A40G to U26G C46A, the yeast fitness rises from 0.594 to 0.949.

Going from U26C C34U to U26G C27U G56A A65C, the yeast fitness falls from 0.716 to at most 0.5.

U26C C30G A45U U53A C62U G68C and C27G C31G G68A cannot be ordered by yeast fitness: at most 0.5 for the first, at most 0.5 for the second.

Going from G25C U35C G58C to C27A U28C G67U A70G, the yeast fitness falls from 0.558 to at most 0.5.

C27G C30U U32C G51C U64A and U26C C33G A45G cannot be ordered by yeast fitness: at most 0.5 for the first, at most 0.5 for the second.

G25C C31U U32A A70G and G25A C34A A40U cannot be ordered by yeast fitness: at most 0.5 for the first, at most 0.5 for the second.

Compared with U26A C30U A42C C46U A65G, G25C C27G C30G C60A is lower in yeast fitness: 0.859 for the first, at most 0.5 for the second.

Compared with U26A C33A, U26A A43U is higher in yeast fitness: 0.689 for the first, 0.937 for the second.

Going from U26G G50C A57G to U26C C33G A36U A57U, the yeast fitness falls from 0.529 to at most 0.5.

Going from U26C C61G G63A A69U to G25A C31U U64A, the yeast fitness rises from 0.532 to 0.642.

U26C G41C C61G A69C and C27G A40C C55G cannot be ordered by yeast fitness: at most 0.5 for the first, at most 0.5 for the second.

Compared with G25C A37U, G25C A42G G68A is higher in yeast fitness: 0.56 for the first, 0.621 for the second.

First: G25A G58C A65G
Second: C27U A36G
The yeast fitness of the first is higher: 1.04 for the first, 0.85 for the second.

Going from G25C C33G C61G to C27G G58A, the yeast fitness rises from at most 0.5 to 0.698.

Compared with G25C A36G G48A, C27G C30U G56A is lower in yeast fitness: 0.571 for the first, at most 0.5 for the second.

G25C C29A G48A U53G and G25A C33G A42G G50A G52A cannot be ordered by yeast fitness: at most 0.5 for the first, at most 0.5 for the second.

Going from G25A G48A A70U to G25C C46U G50C, the yeast fitness falls from 0.81 to at most 0.5.

C27A C61G C66U A69U and C27A G39A A57G cannot be ordered by yeast fitness: at most 0.5 for the first, at most 0.5 for the second.

First: C27A G58C
Second: G25C U35C U59A G67U A69C
The yeast fitness of the first is higher: 1.13 for the first, at most 0.5 for the second.

Going from C27A A65U to G25C U53A A57U A65U, the yeast fitness falls from 0.678 to at most 0.5.

C27G C29A C61U and C27U A36C A42U C46U C62U G63A cannot be ordered by yeast fitness: at most 0.5 for the first, at most 0.5 for the second.

Compared with C27A C29U G48A G68C, G25C C61U is higher in yeast fitness: at most 0.5 for the first, 1.1 for the second.

Compared with U26C C46A U47G G50A, C27G C30G is lower in yeast fitness: 0.541 for the first, at most 0.5 for the second.

G25C C29A G48C C60A and G25C A37G A43C C55G G68A cannot be ordered by yeast fitness: at most 0.5 for the first, at most 0.5 for the second.

Compared with G25C A43G C61U, C27G U28A C61U A65U A70U is lower in yeast fitness: 0.623 for the first, at most 0.5 for the second.

Going from U26G U28A A43G C61U G67A to U26A C27A, the yeast fitness rises from 0.599 to 0.671.

Going from U26C A45G to G25A G50C, the yeast fitness falls from 0.966 to 0.929.

First: G25C G51A U54A
Second: C27G A45C G58C
The yeast fitness of the first is lower: 0.507 for the first, 0.644 for the second.

Compared with U26A A40U, U26A G58C C62U is lower in yeast fitness: 0.809 for the first, 0.659 for the second.

Going from G25C C30U C61G to U26A C49U G56A, the yeast fitness rises from 0.526 to 0.706.

C27G A40C C60U and C27A U32G G51A G56C A70G cannot be ordered by yeast fitness: at most 0.5 for the first, at most 0.5 for the second.

G25C C31G G51C A65U and U26C U53C A57U C66G cannot be ordered by yeast fitness: at most 0.5 for the first, at most 0.5 for the second.

First: U26C C27U U59C
Second: C27A C31G U54C
The yeast fitness of the first is lower: 0.702 for the first, 0.744 for the second.

Compared with C27G A69U, U26C G68C is higher in yeast fitness: 0.738 for the first, 0.936 for the second.

Going from G25C C27U C61G to C27U A37U A69C, the yeast fitness rises from 0.502 to 0.608.

First: C27A A57C C66U
Second: U26A G52A
The yeast fitness of the first is lower: 0.538 for the first, 0.666 for the second.

First: G25C C30A
Second: G25A C30U A36C
The yeast fitness of the first is higher: 0.792 for the first, at most 0.5 for the second.

Going from U26A G68C A69G to U26C C30G A43U G50A, the yeast fitness falls from 0.572 to at most 0.5.

Compared with U26C C30G G67C, U26A C31A A45U is higher in yeast fitness: at most 0.5 for the first, 0.563 for the second.

Going from U26A G56A to G25U C60G, the yeast fitness falls from 1.02 to at most 0.5.

Variant C27G A36C G44A has a yeast fitness of at most 0.5.
